Experimental data published in publication PMC4116675 (Molecular microbiology, 2014).
“Also recorded” adds a separate entry of the source.

Tests used:
MucB [1] = settings: ref Lima et al., 2013; cited from earlier work
[2] = test system: AlgW (substrate 35S-MucA, inhibitor MucB); test: AlgW cleavage of 35S-MucA in the presence of MucB; format: biochemical, Pseudomonas aeruginosa; settings: for MucA cleavage level relative to WVF and AlgW alone (no MucB): Figs. 4B vs 4D, CupB5 peptide + WVF + MucB; for antagonism / relief of MucB inhibition in vitro: summary statement, WVF-activated AlgW cleavage of MucA with MucB
[3] = test system: AlgW (substrate 35S-MucA); test: WVF-activated AlgW cleavage of 35S-MucA with or without CupB5 peptides; format: biochemical, Pseudomonas aeruginosa; settings: Fig. 5C; GYYYTVV 300 μM, increasing WVF, fixed MucA (50 μM)
How it was run: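 Ni-NTA-purified AlgW (0.5 μM trimer) cleaved 35S-MucA (50 μM) across a range of WVF peptide concentrations, with or without CupB5 peptides (300 μM). Protease addition started the reactions; cold 10% TCA quenched them at timed points. Acid-soluble products were scintillation-counted against total radioactivity, and rates were divided by substrate and enzyme concentrations. Values were averages ± SEM (n=2), fitted to rate = basal + Vmax/(1 + (Kact/[peptide])h).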

MucB [4] = test: MucB oligomerization, gel-filtration chromatography; format: binding, Pseudomonas aeruginosa; settings: Fig. S2
[5] = test system: P. aeruginosa strain PAO1 and derivatives; test: Alginate production and mucoid phenotype on plasmid overexpression of proteins; format: cell-based, Pseudomonas aeruginosa; settings: Fig. 6A, 6B; for alginate production in PAO1-VE2 on plasmid-mediated overproduction: PAO1-VE2 (mucE overexpressed); for alginate production in PAO1-VE22 on plasmid-mediated overproduction: PAO1-VE22 (cupB5 overexpressed), 0.1% L-arabinose, 37°C, 24 h

Molecule | MucA cleavage level relative to WVF and AlgW alone (no MucB) [2] | antagonism / relief of MucB inhibition in vitro [2] | alginate production in PAO1-VE2 on plasmid-mediated overproduction [5] | alginate production in PAO1-VE22 on plasmid-mediated overproduction [5] | further results
Lipopolysaccharides | – | – | – | – | binding to MucB and displacement of MucA (MucB [1]): bind MucB and competitively displace MucA
GYYYTVV | approximately one-third | antagonized MucB inhibition in vitro; also recorded: only partially relieve MucB inhibition in vitro | – | – | change in maximum rate of MucA cleavage on adding CupB5 peptide [3]: increased almost two-fold; change in MucB elution / conversion of MucB dimers to tetramers (MucB [4]): no substantial change in elution during gel-filtration chromatography; also recorded: did not convert MucB dimers into tetramers
GYYYT | approximately one-third | did antagonize MucB inhibition in vitro; also recorded: only partially relieve MucB inhibition in vitro | – | – | potency and cooperativity of activation, GYYYT vs GYYYTVV ([2]; Fig. 4D, WVF 150 μM, MucB present): occurred at lower peptide concentrations and was less cooperative as judged by the Hill constant than activation by the GYYYTVV peptide
MucA: anti-sigma factor; free MucA as competitor of resin-bound MucA (protein, UniProt P38107 1-194, looked up) Sigma factor AlgU negative …: MSREALQETLSAVMDNEADELELRRVLAACGEDAELRSTWSRYQLARSVMHREPTLPKLDIAAAVSAALADEAAPPKAEKGPWRMVGRLAVAASVTLAVLAGVRLYNQNDALPQMAQQGTTPQIALPQVKGPAVLAGYSEEQGAPQVITNSSSSDTRWHEQRLPIYLRQHVQQSAVSGTESALPYARAASLENR | – | – | decreased alginate production in PAO1-VE2 | as did plasmid-mediated overproduction of MucA | –
MucB: competes for MucA binding and can inhibit this cleavage (protein, UniProt P38108 22-316, looked up) Sigma factor AlgU regulatory …: ADASDWLNRLAEADRQNSFQGTFVYERNGSFSTHEIWHRVESDGAVRERLLQLDGARQEVVRVDGRTQCISGGLADQLADAQLWPVRKFDPSQLASWYDLRLVGESRVAGRPAVVLAVTPRDQHRYGFELHLDRDTGLPLKSLLLNEKGQLLERFQFTQLNTGAAPAEDQLQAGAECQVVGPAKADGEKTVAWRSEWLPPGFTLTRSFMRRSPVTPDPVACLTYGDGLARFSVFIEPLHGAMVGDARSQLGPTVVVSKRLQTDDGGQMVTVVGEVPLGTAERVALSIRPEAAAQK | – | – | decreased alginate production in PAO1-VE2 | plasmid-mediated MucB overproduction had this effect | –
